pIC50: −log10 of the molar value. Converted amounts (≈) assume the structure as drawn.

Data on twelve compounds can be found in ChEMBL document CHEMBL4017470, “One drug for two targets: Biological evaluation of antiretroviral agents endowed with antiproliferative activity” (Bioorg Med Chem Lett, 2017).

Series [1] can be described thus: Selectivity index, ratio of IC50 for HEK293 cells to IC50 for human Ramos cells. The class given is functional.
Series [2] is described as follows: Selectivity index, ratio of IC50 for BAEC cells to IC50 for human MCF7 cells. The class given is functional.
The nature of series [3]: Growth inhibition of BAEC after 2 days by MTT assay. The class given is cell-based. The note with it: Bos taurus, 48 h. A general note: Formazan colour is commonly taken as a measure of viable cells.
The nature of series [4]: Selectivity index, ratio of IC50 for HEK293 cells to IC50 for human HT-29 cells. The class given is functional.
Series [5] in a line: Selectivity index, ratio of IC50 for BAEC cells to IC50 for human Ramos cells. The class given is functional.
Series [6] has as its system HT-29. In words: Down regulation of c-Myc expression in human HT-29 cells assessed as c-Myc expression level at 1 uM after 48 hrs by RT-qPCR analysis relative to control. The class given is functional. Put shortly: (§1)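 HT-29 cells were incubated 48 h with compound, with DMSO as the vehicle control and resveratrol as the positive control. Total RNA was extracted, reverse-transcribed to cDNA, and hTERT or c-Myc quantified by RT-qPCR. Expression was normalized to β-actin and given as % of the DMSO control (100%). At least three measurements per case; mean ± SEM; one-sample t-test.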
Background: Quantitative PCR measures a nucleic acid by following its amplification.

The subject of another series is HEK293. The series is described as follows: Growth inhibition of HEK293 cells after 2 days by MTT assay. The note with it: Homo sapiens, HEK293, 48 h. The class given is cell-based.
Series [7] deals with HT-29. The series is described as follows: Down regulation of hTERT expression in human HT-29 cells assessed as hTERT expression level at 1 uM after 48 hrs by RT-qPCR analysis relative to control. The class given is functional. In a few lines:
as §1

The test system of the next series is Ramos. The series is described as follows: Growth inhibition of human Ramos cells after 2 days by MTT assay. The class given is functional, cell-based. The note with it: 48 h.
Series [8] in a line: Selectivity index, ratio of IC50 for HEK293 cells to IC50 for human MCF7 cells. The class given is functional.
The subject of series [9] is Human immunodeficiency virus 1. In words: Antiviral activity against HIV-1 NL4.3 infected in human TZM-b1 cells pretreated for 1 hr followed by viral infection measured after 2 days by CPRG assay. The class given is functional, cell-based. The note with it: Human immunodeficiency virus 1, NL4.3, TZM-b1.
A short description of series [10]: Selectivity index, ratio of IC50 for BAEC cells to IC50 for human HT-29 cells. The class given is functional.
The subject of another series is MCF7. In words: Growth inhibition of human MCF7 cells after 2 days by MTT assay. The class given is functional, cell-based. The note with it: MCF7, 48 h.
Series [11] is described as follows: Cytotoxicity against human TZM-b1 cells by XTT assay. The class given is cell-based. The note with it: read-out: LD50 (the source's name).
In series [12] the test system is HT-29. The series is described as follows: Growth inhibition of human HT-29 cells after 2 days by MTT assay. The class given is functional, cell-based. The note with it: HT-29, 48 h.
In series [13] the test system is HT-29. The series is described as follows: Down regulation of hTERT expression in human HT-29 cells assessed as hTERT expression level at 20 uM after 48 hrs by RT-qPCR analysis relative to control. The class given is functional. In a few lines:
as §1

Series [14] concerns HT-29. The series is described as follows: Down regulation of c-Myc expression in human HT-29 cells assessed as c-Myc expression level at 20 uM after 48 hrs by RT-qPCR analysis relative to control. The class given is functional. In a few lines: as §1
For series [15], the system named is HT-29. In words: Down regulation of c-Myc expression in human HT-29 cells assessed as c-Myc expression level at 5 uM after 48 hrs by RT-qPCR analysis relative to control. The class given is functional. Put shortly: as §1
For series [16], the system named is HT-29. In words: Down regulation of hTERT expression in human HT-29 cells assessed as hTERT expression level at 5 uM after 48 hrs by RT-qPCR analysis relative to control. The class given is functional. In a few lines: as §1
Series [17] is described as follows: Metabolic stability in human liver microsomes at 50 uM measured after 60 mins in presence of NADPH generating system by LC-UV-MS method. The class given is ADME, microsome. The note with it: read-out: Stability. On the technique in general: Liver microsomes are a subcellular fraction often used to study metabolism.
The nature of series [18]: Apparent permeability of the compound in phosphate buffer at pH 7.4 by PAMPA. The class given is physicochemical.
Series [19] can be described thus: Aqueous solubility of the compound in water at 1 mg after 24 to 36 hrs by LC-MS/MS analysis. The class given is physicochemical.

With `O=C1/C(=C/c2ccc(-c3cc(C(F)(F)F)ccc3Cl)o2)SC(=S)N1Cc1ccc(F)cc1`, the “Ratio IC50” value stood at 0.59 in [1]; 1.83 in series [2]; 0.52 in series [4]; 0.53 in series [5]; 2 in series [8]; 0.48 in [10]. The pIC50 in [3] is 5.66; in the series with HEK293 it was 5.62; with Ramos it was 5.39; in series [9], 4.76; with MCF7 it was 5.92; with HT-29 [12], 5.34. In addition, the Activity is 69% with HT-29 [6] and 37% in the series with HT-29 [7]. Moreover, the CC50 in series [11] was above 50 µM.

As to `CCc1ccc(CCNC2=NC(=O)/C(=C/c3ccc(-c4ccc(C(=O)O)c(O)c4)o3)S2)cc1`, the “Ratio IC50” value is recorded as 0.09 in [1]; 4.44 in [2]; 0.13 in series [4]; 0.54 in series [5]; 0.76 in series [8]; 0.77 in [10]. Further, the pIC50 is 4.70 in [3]; 5.47 in the series with HEK293; 4.43 with Ramos; 6.00 in [9]; 5.35 in the series on MCF7; 4.59 in the series on HT-29 [12]. Further, the Activity in the series with HT-29 [13] amounted to 56%; in the series with HT-29 [14] it was 67%. Also, in series [11], the CC50 was above 50 µM.

For `Cc1nnc(C(=O)NC(C)(C)c2nc(C(=O)NCc3ccc(F)cc3)c(O)c(=O)n2C)o1` [RALTEGRAVIR], the pIC50 in [9] is 7.68. For the same compound, the CC50 in series [11] was above 50 µM.

On to `O=C(O)c1ccc(-c2ccc(/C=C3\SC(=S)N(CCc4ccc(Cl)c(Cl)c4)C3=O)o2)cc1O`, for which the “Ratio IC50” value is on record as below 0.29 in series [1]; below 0.86 in series [2]; below 0.29 in [4]; below 0.86 in series [5]; below 0.29 in series [8]; below 0.86 in series [10]. In addition, the pIC50 was 4.07 in series [3]; 4.54 in the series with HEK293; below 4.00 in the series with Ramos; 5.32 in [9]; below 4.00 with MCF7; below 4.00 in the series with HT-29 [12]. Besides, the CC50 in [11] is above 50 µM.

On to `O=C1/C(=C/c2ccc(-c3cc(C(F)(F)F)ccc3Cl)o2)SC(=S)N1Cc1ccc(Cl)cc1`, for which the “Ratio IC50” value in series [1] stood at 1.1; in series [2], 2.12; in series [4], 0.51; in series [5], 0.63; in series [8] it was 3.72; in [10], 0.29. Moreover, the pIC50 in [3] was 5.62; in the series on HEK293, 5.38; in the series with Ramos it was 5.42; in series [9] it was 5.16; in the series with MCF7, 5.95; in the series on HT-29 [12] it was 5.08. Moreover, the results for the Activity in the series on HT-29 [15] and in the series on HT-29 [16] were 100% and 53%, respectively. In addition, in [11], the CC50 was above 50 µM.

For `Oc1ccc(/C=C/c2cc(O)cc(O)c2)cc1` [RESVERATROL], the pIC50 was 4.24 in series [3]; 4.77 in the series on HEK293; 4.43 in the series with Ramos; 4.47 with MCF7; 3.86 in the series on HT-29 [12]. The Activity in the series with HT-29 [6] was found to be 47%; in the series with HT-29 [7] it was 28%.

Consider `C[C@]12CC[C@H]3[C@@H](CCC4=CC(=O)CC[C@@]43C)[C@@H]1CC[C@@H]2O` [TESTOSTERONE], for which, in series [17], the remaining at 1 h, 50 µM was determined as 76.2%.

As to `CC(C)NCC(O)COc1cccc2ccccc12` (stereo not drawn) [PROPRANOLOL], the Papp in series [18] was determined as 9.68 ×10⁻⁶ cm/s.

Consider `O=C1N=C(N2CCOCC2)S/C1=C\c1ccc(-c2ccc(C(=O)O)c(O)c2)o1`, for which the “Ratio IC50” value in series [1] was 16.9; in series [2], 3.62; in series [4], 23.04; in series [5], 24.2; in series [8] it was 2.52; in series [10], 33.04. Moreover, the pIC50 in [3] is 4.12; in the series with HEK293, 4.28; in the series with Ramos, 5.50; in series [9], 4.87; with MCF7, 4.68; with HT-29 [12], 5.64. The remaining at 1 h, 50 µM in series [17] worked out at 98.7%. Further, the Activity in the series on HT-29 [6] is on record as 60%; in the series on HT-29 [7], 51%. For the same compound, the apparent permeability (Papp) in [18] was 1.28 ×10⁻⁶ cm/s. In series [19], this compound came in with a solubility of 9.7 µM (≈ 3.88 µg/mL). In addition, in [11], the CC50 was above 50 µM.

Regarding `O=C1N=C(NCCc2ccc(Cl)c(Cl)c2)S/C1=C\c1ccc(-c2ccc(C(=O)O)c(O)c2)o1`, the pIC50 was below 4.00 in series [3]; below 4.00 in the series on HEK293; below 4.00 with Ramos; 5.74 in series [9]; below 4.00 with MCF7; below 4.00 in the series on HT-29 [12]. The CC50 in [11] was above 50 µM.

With `O=C1N=C(Nc2ccc(F)c(Cl)c2)S/C1=C\c1ccc(-c2ccc(C(=O)O)c(O)c2)o1`, the “Ratio IC50” value in series [1] stood at 3.9; in series [2], 1.92; in series [4] it was 10.91; in [5], 8; in [8], 0.92; in series [10], 22.72. Besides, the pIC50 in series [3] was 4.60; in the series on HEK293 it was 4.92; in the series with Ramos, 5.51; in series [9], 6.00; in the series on MCF7, 4.89; with HT-29 [12], 5.96. The remaining at 1 h, 50 µM in series [17] stood at 99.1%. Further, the Activity in the series with HT-29 [6] was found to be 60%; with HT-29 [7], 53%. Besides, the Papp in [18] stood at 1.58 ×10⁻⁶ cm/s. This compound yielded a solubility in [19] of 11.8 µM (≈ 5.41 µg/mL). Moreover, in series [11], the CC50 is above 50 µM.

For `Cn1c(=O)c2c(ncn2C)n(C)c1=O` [CAFFEINE], the Papp in series [18] was below 0.1 ×10⁻⁶ cm/s.

As a reminder, the pIC50 is −log10 of the IC50, conventionally taken in molar units. As usually defined, the Papp is the rate of passage across a membrane or cell layer, normalised by area and donor concentration. As a reminder, the solubility is the concentration that dissolves in the medium under given conditions. Low readings indicate a poorly soluble substance, high ones a readily soluble substance.
